This note sets out measurements from ChEMBL document CHEMBL1147933, “Conformationally restricted homotryptamines 3. Indole tetrahydropyridines and cyclohexenylamines as selective serotonin reuptake inhibitors” (Bioorg Med Chem Lett, 2007).

The target in test [1] is T1, Sodium-dependent serotonin transporter (Homo sapiens, UniProt P31645). Put plainly: Displacement of [3H]citalopram from human SERT expressed in HEK293 cells. It counts as cell-based. The procedure, abridged:
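Membrane homogenates from HEK-293 cells stably expressing human SERT, incubated 1 h at 25 °C with 2 nM [3H]citalopram (85 Ci/mmol) and increasing test concentrations. Non-specific binding defined with 10 µM fluoxetine. Specific binding plotted against −log drug concentration, and the midpoint of the displacement curve was taken as IC50.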

Test [2] addresses T2, Sodium-dependent noradrenaline transporter (Homo sapiens, UniProt P23975). Put plainly: Inhibition of human NET at 1 uM.
The target in test [3] is T3, Sodium-dependent dopamine transporter (Homo sapiens, UniProt Q01959). Put plainly: Inhibition of human DAT at 1 uM.
T3 sequence (Q01959 whole entry): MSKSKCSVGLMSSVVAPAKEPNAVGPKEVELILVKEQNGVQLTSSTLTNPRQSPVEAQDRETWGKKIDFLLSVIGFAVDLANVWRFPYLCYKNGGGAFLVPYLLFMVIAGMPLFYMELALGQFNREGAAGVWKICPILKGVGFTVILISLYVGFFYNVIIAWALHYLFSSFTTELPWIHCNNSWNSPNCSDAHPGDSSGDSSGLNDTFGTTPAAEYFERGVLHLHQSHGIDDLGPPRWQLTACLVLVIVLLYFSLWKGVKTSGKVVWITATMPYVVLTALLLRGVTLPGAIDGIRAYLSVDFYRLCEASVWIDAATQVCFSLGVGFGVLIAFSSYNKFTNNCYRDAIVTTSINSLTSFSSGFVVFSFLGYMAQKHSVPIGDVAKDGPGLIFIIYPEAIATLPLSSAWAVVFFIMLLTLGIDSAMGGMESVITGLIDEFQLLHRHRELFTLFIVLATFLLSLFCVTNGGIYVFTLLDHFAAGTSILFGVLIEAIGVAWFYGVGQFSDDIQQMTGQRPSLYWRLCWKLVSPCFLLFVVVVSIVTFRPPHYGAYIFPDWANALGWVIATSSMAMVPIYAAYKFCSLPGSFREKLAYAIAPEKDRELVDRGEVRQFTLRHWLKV
Test [4] concerns the target T3, Sodium-dependent dopamine transporter. Kind of test: Displacement of [125I]RTI-55 from human DAT expressed in HEK293 cells. It counts as cell-based. The procedure, abridged: (§1)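 Membrane homogenates from HEK-293 cell lines stably transfected with the human transporter, incubated with 125I ligands: [125I]RTI-55 for SERT (260 pM) and DAT (125 pM), and custom [125I]nisoxetine for NET (300 pM). Reactions run in 384-well format and filter-harvested. IC50 taken from a 20-point concentration curve in a single experiment.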
(In a radioligand displacement assay an active substance lowers the binding of a labelled ligand.)

Test [5] concerns the target T1, Sodium-dependent serotonin transporter. Kind of test: Displacement of [125I]RTI-55 from human SERT expressed in HEK293 cells. It counts as cell-based. A digest of the protocol:
as §1

The target of test [6] is T2, Sodium-dependent noradrenaline transporter. Put plainly: Displacement of [125I]Nisoxetine from human NET expressed in HEK293 cells. It counts as cell-based. The procedure, abridged:
as §1

Test [7] deals with Rattus norvegicus. Put plainly: Increase in fluoxetine-induced serotonin concentration in rat frontal cortex by microdialysis at 10 mg/kg, po. Set-up: dose 10 mg/kg. It counts as functional, organism-based.
The subject of test [8] is Rattus norvegicus. Kind of test: Increase in fluoxetine-induced serotonin concentration in rat frontal cortex by microdialysis at 1 mg/kg, ip. It counts as functional, organism-based. More on the design: dose 1 mg/kg.

Calls of active or inactive are those of the source. No cut-off for these calls is given here.

T2 sequence (P23975 whole entry): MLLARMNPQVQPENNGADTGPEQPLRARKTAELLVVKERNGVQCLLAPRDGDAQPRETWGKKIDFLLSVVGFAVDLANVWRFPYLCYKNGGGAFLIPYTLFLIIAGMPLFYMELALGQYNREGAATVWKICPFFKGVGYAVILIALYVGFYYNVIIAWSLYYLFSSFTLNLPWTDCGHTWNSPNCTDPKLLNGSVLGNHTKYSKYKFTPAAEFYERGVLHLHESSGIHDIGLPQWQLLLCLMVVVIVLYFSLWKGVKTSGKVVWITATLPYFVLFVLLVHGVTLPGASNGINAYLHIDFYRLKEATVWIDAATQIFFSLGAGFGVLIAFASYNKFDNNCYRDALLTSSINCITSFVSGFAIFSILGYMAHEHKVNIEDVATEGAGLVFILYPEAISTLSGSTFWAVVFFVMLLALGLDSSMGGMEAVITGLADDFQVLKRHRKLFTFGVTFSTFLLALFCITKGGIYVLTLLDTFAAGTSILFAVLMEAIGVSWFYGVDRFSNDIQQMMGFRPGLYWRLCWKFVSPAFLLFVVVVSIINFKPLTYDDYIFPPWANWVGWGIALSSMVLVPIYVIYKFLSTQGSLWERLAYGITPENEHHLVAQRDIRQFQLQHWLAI
T1 sequence (P31645 whole entry): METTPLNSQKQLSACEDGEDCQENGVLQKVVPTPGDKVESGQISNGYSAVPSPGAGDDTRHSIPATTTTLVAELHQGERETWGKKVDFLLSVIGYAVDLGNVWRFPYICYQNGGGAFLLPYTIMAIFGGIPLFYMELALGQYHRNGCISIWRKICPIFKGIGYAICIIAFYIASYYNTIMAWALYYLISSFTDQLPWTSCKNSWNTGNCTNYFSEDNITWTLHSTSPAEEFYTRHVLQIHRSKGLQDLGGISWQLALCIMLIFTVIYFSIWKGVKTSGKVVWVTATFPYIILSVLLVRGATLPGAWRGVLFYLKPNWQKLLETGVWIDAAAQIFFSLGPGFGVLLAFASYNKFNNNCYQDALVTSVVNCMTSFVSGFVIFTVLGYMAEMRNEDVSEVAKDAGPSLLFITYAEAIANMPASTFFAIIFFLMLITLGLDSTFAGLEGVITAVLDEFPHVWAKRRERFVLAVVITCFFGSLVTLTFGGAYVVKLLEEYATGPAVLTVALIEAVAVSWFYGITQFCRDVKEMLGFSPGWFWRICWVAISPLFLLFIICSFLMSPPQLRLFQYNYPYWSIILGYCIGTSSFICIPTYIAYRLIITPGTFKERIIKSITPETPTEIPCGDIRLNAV

In test [1], `CN1CC=C(c2c[nH]c3ccccc23)CC1` had an IC50 of 690 nM.

In test [1], `CN1CC=C(c2c[nH]c3ccc(Cl)cc23)CC1` displayed an IC50 of 240 nM.

As to `CN(C)C1CC=C(c2c[nH]c3ccccc23)CC1` (stereo not given), the inhibition in test [2] came to 70%; in test [3] it was 67%. Further, in test [1], the IC50 came to 3.1 nM.

`CN(C)C1CC=C(c2c[nH]c3ccc(Br)cc23)CC1` (stereo not given): the inhibition was determined as 99% in test [2] and 95% in test [3]. Further, the IC50 in test [1] is 5.3 nM.

On to `COc1ccc2[nH]cc(C3=CCC(N(C)C)CC3)c2c1` (stereo not given), for which, in test [1], the IC50 came to 150 nM.

Compound `CN1CC=C(c2c[nH]c3ccc(F)cc23)CC1` registered a concentration for half-maximal inhibition (IC50) in test [1] of 160 nM.

`Cc1ccc2[nH]cc(C3=CCN(C)CC3)c2c1`: in test [1], the IC50 is 910 nM.

On to `COc1ccc2[nH]cc(C3=CCN(C)CC3)c2c1`, for which the 50% inhibitory concentration (IC50) in test [1] was found to be 730 nM.

`Cc1ccc2[nH]cc(C3=CCC(N(C)C)CC3)c2c1` (stereo not given): the IC50 in test [1] worked out at 770 nM.

As for `CN(C)[C@@H]1CC=C(c2c[nH]c3ccc(C#N)cc23)CC1`, the half-maximal inhibitory concentration (IC50) in test [1] was 1.1 nM; in test [4], 80 nM; in test [5] it was 0.56 nM; in test [6], 37 nM.

In the case of `CN(C)C1CC=C(c2c[nH]c3ccc(Cl)cc23)CC1` (stereo not given), the inhibition in test [2] came out at 34%; in test [3] it was 16%. Besides, the concentration for half-maximal inhibition (IC50) in test [1] was 19 nM.

For the compound `CN1CC=C(c2c[nH]c3ccc([N+](=O)[O-])cc23)CC1`, the inhibition was determined as 27% in test [2] and 73% in test [3]. In test [1], this compound showed an IC50 of 40 nM.

Take `CN(C)C1CC=C(c2c[nH]c3ccc(C#N)cc23)CC1` (stereo not given): the result in the test on Rattus norvegicus [7] and in the test with Rattus norvegicus [8] was Active. For the same compound, the inhibition stood at 90% in test [2] and 71% in test [3]. Moreover, the 50% inhibitory concentration (IC50) in test [1] stood at 1.6 nM; in test [4], 97 nM; in test [5] it was 0.34 nM; in test [6] it was 57 nM.

As to `CN1CC=C(c2c[nH]c3ccc(C#N)cc23)CC1`, the figures for the inhibition in test [2] and in test [3] were 15% and 56%, respectively. Moreover, in test [1], the concentration for half-maximal inhibition (IC50) is 19 nM.

Take `CN(C)C1CC=C(c2c[nH]c3ccc(F)cc23)CC1` (stereo not given): the inhibition in test [2] was 35%; in test [3] it was 23%. The same compound gave a half-inhibitory concentration (IC50) in test [1] of 14 nM.

As for `CN(C)C1CC=C(c2c[nH]c3ccc([N+](=O)[O-])cc23)CC1` (stereo not given), the inhibition in test [2] was 81%; in test [3] it was 74%. This compound registered a concentration for half-maximal inhibition (IC50) in test [1] of 1 nM.

In turn, `CN1CC=C(c2c[nH]c3ccc(Br)cc23)CC1` showed an IC50 in test [1] of 210 nM.

With `CN(C)[C@H]1CC=C(c2c[nH]c3ccc(C#N)cc23)CC1`, the IC50 in test [1] is 0.72 nM; in test [4], 290 nM; in test [5] it was 0.4 nM; in test [6], 390 nM.

One may read the IC50 as the point on the concentration scale where inhibition reaches its midpoint. One may read the inhibition as the percentage by which the read-out fell short of the control. The low end stands for a weak effect, the high end for a strong effect.
